Screens from PubChem BioAssay.
Most compounds without a hit are left out; they make up all but 1.6% or so of the library.
Bfl-1 A1 inh – inhibitors of the anti-apoptotic protein A1, read as caspase activation; actives 0.066% (n = 330,000); AID 2462; MEF A1-2A-BIM cells, Caspase-Glo 3/7 luminescence, 3 h; percent of clofoctol response, vehicle zero; caspase activation, % (concentration not given with the values);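 active means over half of replicate activation scores above 10%, or exactly half above 10 with the replicate mean above 10; inconclusive means replicate mean below 10 yet half the replicates above 10; inactive means over half of replicates below 10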
H9c2 TAG inh – reduces triacylglycerol accumulation in H9c2 cells; Nile Red lipid (TAG) fluorescence; cells loaded with 200 µM oleic acid; inhibition, % at 12.5 µM; actives 0.66% (n = 230,000);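 active means pattern-corrected inhibition of lipid staining of at least 50% with the nuclear-stain viability signal not falling by more than 50%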;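 further: 0% = DMSO wells and 100% = triacsin C control wells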
Vif inh – HIV Vif inhibition | HEK293T cells, Vif self-association by quenched fluorescence, imaging, 24 h | inhibition, % at 7.49 µM | actives 0.35% (n = 340,000); in the data active means inhibition above about 50%, passing the limit was not always enough; inconclusive means no clear call, values can overlap the other calls; inactive means below about 31%
SR-BI uptake up – SR-BI HDL lipid transfer activation. CHO ldlA[mSR-BI] cells, DiI-HDL uptake fluorescence, 3 h; 100 = double the neutral-control signal. activation, % at 12.5 µM. actives 0.096% (n = 320,000). AID 504775;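 active means mean replicate activation of at least 60% and every replicate at or above 60%; inconclusive means mean or all-replicate condition met, but not both; inactive means mean below 60% and not all replicates reaching 60%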;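 further: 0% = median plate neutral-control signal and 100% = twice that signal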
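Material – SR-BI-overexpressing, LDLR-lacking CHO cells · Medium – BSA-supplemented, HEPES-buffered Ham's F12, pH 7.4 · Doses – single concentration · Times – compound with DiI-HDL co-incubation, 3 h at 37 °C · Measured by – bottom-read fluorescence, 550/595 nm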
SR-BI DiI inh – mouse SR-BI HDL lipid transfer inhibition | ldlA[mSR-BI] CHO cells, DiI-HDL uptake fluorescence, 3 h | actives 0.96% (n = 320,000) | inhibition, % at 12.5 µM | Q61009 | AID 488896;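 active means mean replicate inhibition of at least 70% and a set share of replicates each scoring 70 or more; inconclusive means meets just one of the two criteria; inactive means fails both criteria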;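 further: 0% = median of neutral control wells and 100% = median of positive control wells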
Target sequence (Q61009 whole entry, looked up): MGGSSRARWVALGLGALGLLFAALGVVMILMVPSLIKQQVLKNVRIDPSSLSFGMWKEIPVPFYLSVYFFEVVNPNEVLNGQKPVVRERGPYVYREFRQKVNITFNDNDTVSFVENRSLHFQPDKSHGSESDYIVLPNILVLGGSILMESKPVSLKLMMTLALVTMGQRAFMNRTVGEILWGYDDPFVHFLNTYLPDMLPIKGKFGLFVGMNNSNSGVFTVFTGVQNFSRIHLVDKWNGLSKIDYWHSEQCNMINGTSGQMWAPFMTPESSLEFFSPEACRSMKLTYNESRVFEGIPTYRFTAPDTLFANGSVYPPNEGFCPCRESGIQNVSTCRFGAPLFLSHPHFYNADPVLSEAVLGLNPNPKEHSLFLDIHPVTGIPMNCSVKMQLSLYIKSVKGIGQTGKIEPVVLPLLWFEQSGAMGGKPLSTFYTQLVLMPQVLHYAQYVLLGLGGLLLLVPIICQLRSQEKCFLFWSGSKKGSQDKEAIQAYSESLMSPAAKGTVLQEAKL
DiI quench – quenches DiI-HDL fluorescence, an SR-BI assay artifact | shares compounds with SR-BI DiI inh | cell-free DiI-HDL fluorescence quenching, 30 min | actives 20% (n = 470) | AC50, µM (top dose mostly 35 µM), for inactives: top-dose activity change, negative = quenching;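 active means quenching, a falling signal, with AC50 below a set limit tied to the top valid dose, actives reach about 32 µM in these data; inconclusive means no clear call, values can overlap the other calls; inactive means rising signal, and the rest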
Starred values were filed as active, the others as inactive; ? = inconclusive; · = no result given.

SMILES	Bfl-1 A1 inh	H9c2 TAG inh	Vif inh	SR-BI uptake up	SR-BI DiI inh	DiI quench
CC(C)(C)CNC(=O)c1ccc2c(c1)S(=O)(=O)c1cc(Cl)ccc1C2=O	0	-24	28	0	0	·
Cc1ccc(C(C(=O)NC(C)(C)C)N(Cc2cccs2)C(=O)c2ccc3c(c2)OCCO3)cc1 (configuration not stated)	0	3	10	12	-12	3%
CC(C(=O)NCc1ccccc1)N(Cc1ccccc1Cl)C(=O)c1snc(C(N)=O)c1N (configuration not stated)	0	·	-7	-84	84*	2%
COc1cccc2c1cc1c(=O)n(CC(=O)N3CCN(c4cccc(C)c4C)CC3)nc(C)n12	·	·	-13	0	0	2%
COC(=O)c1c(C)[nH]c(C(=O)C(C)OC(=O)C2CC(=O)N(c3ccc(C)cc3)C2)c1C (configuration not stated)	2	-3	-2	-77	77*	-2%
Cc1ccc(-c2cc(C(F)F)n3ncc(C(=O)N4CCN(c5cccc(C)c5C)CC4)c3n2)cc1	2	22	5	-46	46	1%
CCOC(=O)N1CCN(C(=O)C2CCN(C(=O)Nc3ccccc3)CC2)CC1	0	10	10	-74	74*	-1%
Cc1ccc(S(=O)(=O)NCCc2nnc3ccc(N4CCOCC4)nn23)cc1	·	20	-1	·	·	·
N#Cc1c2ccc(O)cc2n2ccccc12	-2	6	1	-20	20	·
CC(=O)c1ccc(-c2ccc(C(=O)Nc3nc(C)c(C(C)=O)s3)o2)cc1	-1	0	9	-50	50	-4%
CC(C)c1cc(CNC(=O)C2CCC(=O)N(CCc3ccc(Cl)cc3)C2)on1 (configuration not stated)	1	·	5	-78	78*	-1%
Cc1ccc(/C=N/c2sc3c(c2C#N)CCCCC3)o1	0	8	2	-1	1	·
CCC(C)(C)NC(=O)C(c1ccc(C)cc1)N(Cc1cccs1)C(=O)c1ccc2c(c1)OCCO2 (configuration not stated)	1	·	-3	-77	77*	6%
CN(C(=O)c1cc(-n2cnnc2)ccc1Cl)c1ccccc1	1	-1	-2	11	-11	-3%
O=C(COc1ccccc1Cl)NNC(=O)c1ccc2c(=O)n3c(nc2c1)CCC3	-1	3	19	2	-2	·
NC(=O)c1ccc(NCC2CCCO2)c([N+](=O)[O-])c1 (configuration not stated)	-1	·	-4	·	·	·
O=C(c1cc(-c2ccccc2O)on1)N1CCOCC1	-2	·	-5	19	-19	·
COc1ccc(OC)c(CCNC(=O)c2ccc(NC3=NC4CS(=O)(=O)CC4S3)cc2)c1 (configuration not stated)	0	2	-5	-83	83*	2%
Cc1ccc(-c2csc(N3CCN(c4ccc5nc(-c6ccncc6)n(CCN6CCCCC6)c5c4)CC3)n2)cc1	1	20	-2	-70	70*	-19%
CCc1cc(=O)oc2cc3occ(C)c3cc12	0	·	0	-19	19	·
Cc1ccc(NC(=S)Nc2cccc3cnccc23)cc1	0	-2	11	-10	10	·
CC1(C)OC(=O)N(NCc2ccccc2)C1(C)O (configuration not stated)	1	·	16	28	-28	·
CCCCC(=O)Nc1ccc(NC(=O)c2ccc([N+](=O)[O-])cc2)cc1OC	0	-5	2	-30	30	·
CCNCCC(=O)N1c2ccccc2Sc2ccc(C(F)(F)F)cc21	0	11	-3	5	-5	·
C=CCN1c2ccccc2Sc2cnccc21	·	7	-2	·	·	·
SMILES	Bfl-1 A1 inh	H9c2 TAG inh	Vif inh	SR-BI uptake up	SR-BI DiI inh	DiI quench
COC(=O)c1cc2c(ccn2-c2ccc(F)cc2)n1Cc1ccc(C#N)cc1	0	·	-2	-78	78*	2%
Oc1ccc(Nc2nc(-c3ccc4ccccc4c3)cs2)cc1	0	·	23	-45	45	·
Cc1cc(=O)oc2cc(OCC(=O)N3CCN(C(=O)C4COc5ccccc5O4)CC3)c(Cl)cc12 (configuration not stated)	3	·	-6	-80	80*	-5%
COc1ccc(CCNC(=O)c2ccc3c(c2)N(Cc2ccc(C)cc2)CCS3)cc1OC	0	·	-1	-75	75*	-10%
Cc1ccc(OCC(=O)NNC(=O)C2CCN(c3ncnc4sc(C)c(C)c34)CC2)cc1	0	-12	-2	-80	80*	3%
CC(C)(C)c1cc(C(=O)Nc2cccnc2)cc(C(=O)Nc2cccnc2)c1	-1	·	-2	-47	47	·
Cc1ccccc1-c1cc(C(=O)NCc2cccc(Br)c2)nn1CC1CC(c2cccc([N+](=O)[O-])c2)=NO1 (configuration not stated)	1	1	-5	-34	34	-1%
CCOC(=O)Nc1cccc(NC(=O)c2cc(OC)cc(OC)c2)c1	-6	·	·	-74	74*	10%
CCOc1ccc(C(=O)Nc2ccc(S(=O)(=O)N3C[C@@H]4C[C@@H](C3)c3cccc(=O)n3C4)cc2)cc1	0	·	-6	-75	75*	-1%
CCOC(=O)Nc1nc(-c2ccccc2)c(C(=O)c2ccccc2)s1	4	·	-5	-75	75*	-2%
CC(C)NC(=O)N(C)C[C@H]1Oc2c(cccc2N(C)C)C(=O)N([C@H](C)CO)C[C@@H]1C	0	9	5	13	-13	·
CSc1n[nH]c(NC(C)=O)n1	-1	·	-3	18	-18	·
Cc1ccc(NC(=O)C2=C(c3ccccc3)S(=O)(=O)CCS2(=O)=O)cc1	2	91	5	13	-13	·
Nc1c(-c2cccs2)cnn1-c1nc(-c2ccc(F)cc2)cs1	0	·	0	-74	74*	-7%
O=C(COC(=O)CCc1c[nH]c2ccccc12)Nc1ccccc1	·	16	-1	20	-20	·
CN(C(=O)COC(=O)CCc1c[nH]c2ccccc12)c1ccccc1	0	-19	-14	25	-25	-5%
Cc1ccccc1NC(=O)N(CCc1nc2ccccc2[nH]1)Cc1ccccc1	2	10	-9	-96	96*	6%
CC1(C)CC(=O)C=C(c2cccc(Cl)c2O)C1	0	-7	-3	1	-1	·
Cc1ccc(-n2nc(C)c3c(C(=O)OCC(=O)N(C)C4CCS(=O)(=O)C4)cc(-c4ccccc4)nc32)cc1 (configuration not stated)	0	47	-1	-70	?	?
CCOC(=O)N1CCN(C(=O)c2ccc3oc(CCCc4ccccc4)nc3c2)CC1	-4	2	-3	-29	29	·
